Measurements taken from publication PMC10760106 (bioRxiv, 2023).

Columns and labels:
[1] = system: HiBiT F3 in ARPE-19 cells; experiment: non-HTS extracellular/intracellular HiBiT F3 assay; type: cell-based, human; conditions: for HiBiT F3 secretion (extracellular) / intracellular HiBiT F3 levels: dose-responsive, ARPE-19
Outline: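 HiBiT F3 ARPE-19 cells were plated at 200,000 cells/mL, and test compound in medium was added the next day. Treatment lasted 72 h or 1 week, with medium and compound renewed after 96 h for 1-week wells. For intracellular signal, cells were washed in HBSS and lysed 5 min with shaking in lytic buffer containing LgBiT (1:100) and substrate (1:50). Luminescence was read on 40 μL of lysate.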

[2] = system: ARPE-19 cells; experiment: lactate dehydrogenase; type: cell-based, human
Outline: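 Test compound was applied to ARPE-19 cells for 72 h or 1 week. Media were spun at 1,000 RPM for 5 min. In technical triplicate, 50 μL of cleared medium was mixed with an equal volume of LDH reaction buffer for 30 min at 37°C. DMSO-treated medium served as control, and lysis buffer-treated cells served as positive control.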

[3] = system: HiBiT F3 in primary human dermal fibroblasts; experiment: HiBiT F3 assay in primary dermal fibroblasts; type: cell-based; conditions: 72 h, dose-responsive
[4] = system: MMP2; experiment: MMP2 zymography; type: cell-based, human; conditions: 1 μM, 1 week, HiBiT WT F3 and R345W F3 cells
Outline: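 HiBiT WT or R345W F3 ARPE-19 cells were grown on polyester transwells in serum-free medium for 1 week, then treated 1 week with 1 μM test compound or 0.1% DMSO. Apical and basal media went in non-reducing SDS buffer onto 10% gelatin gels (140 V, 90 min). Gels were renatured 30 min at RT, developed 30 min at RT, then overnight at 37°C in fresh developing buffer. Coomassie R-250 staining and densitometry followed.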

[5] = system: HiBiT mouse F3 in NIH-3T3 cells; experiment: HiBiT F3 assay in NIH-3T3 fibroblasts; type: cell-based; conditions: NIH-3T3 mouse cells, 72 h
[6] = system: TCF-dependent Wnt signaling in HiBiT F3 ARPE-19 cells; experiment: 7xTCF reporter; type: cell-based, human; conditions: 1 μM, one week, 7TFP cells
[7] = system: BLamD in R345W+/+ knockin mice; experiment: basal laminar deposit; type: in vivo, mouse; conditions: treated mice (30/720 FOV), 25 mg/kg i.p., 1 mo; untreated 14.205%
[8] = system: transcriptome of HiBiT F3 ARPE-19 cells; experiment: bulk RNAseq; type: cell-based, human; conditions: 1 μM, 1 week
Outline: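 The next day, 1 μM test compound or DMSO (1:1000) was added, with a media change at 96 h. Total RNA was extracted 7 days after treatment start and stored at −80°C. PCR-amplified libraries were bead-purified and quality-checked on a Bioanalyzer before sequencing.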

[9] = CHIR PK experiment with LC-MS/MS; type: in vivo, mouse
Outline: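 C57BL/6J mice (three per time point, at least one male and one female) received 25 mg/kg i.p. of test compound. It was given as 5 mg/mL in 2% DMSO/5.7% Captisol in PBS. Tissues were collected at 0, 30, 180, 360, 960 and 1440 min under isoflurane, and retina and liver were homogenized in PBS. […] Eye level was estimated from a vitreous volume of ~4.4 μL.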

[10] = preclinical neurological disorder studies; ref [61]; cited from earlier work
[11] = system: HiBiT WT F3 and HiBiT R345W F3 ARPE-19 cells; experiment: extracellular HiBiT assay on transwells, WT and R345W F3; type: cell-based, human; conditions: 1 μM, 1 week, serum-free
Outline: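 Cells carried HiBiT-tagged WT or R345W F3 in ARPE-19, with R345W made by knock-in in clonal cells. They were seeded on polyester transwells (~100,000/well for 12-well, ~30,000/well for 24-well) and switched to serum-free medium the next day, with changes every 3–4 days. After 1 week, cells were treated 1 week with 1 μM test compound or 0.1% DMSO in serum-free medium. Apical and basal media were then assayed for extracellular HiBiT luminescence.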

[12] = system: secreted proteome of HiBiT ARPE-19 cells; experiment: secreted proteome visualization and mass spectrometry; type: cell-based, human
[13] = system: HiBiT F5 in ARPE-19 cells; experiment: HiBiT fibulin-5; type: cell-based, human
[14] = system: HiBiT F3 ARPE-19 cells (fibulin-3 production); experiment: HTS whole-well HiBiT F3 assay; type: cell-based, human; conditions: 0.2 nM – 50 μM, 24 h
Outline: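 Genome-edited heterogeneous ARPE-19 cells (2xFLAG-VS-HiBiT inserted after Ser16 of F3) were seeded at ~5,000 cells/well in 384-well plates and grown 24 h at 37°C. Medium was exchanged, and test compound in 0.1% DMSO was applied for 24 h. Plates were cooled 20 min at RT, then received a lytic buffer master mix with LgBiT (1:100) and lytic substrate (1:50). After 5 min shaking, whole-well luminescence was read.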

[15] = system: HiBiT F3 ARPE-19 cells; experiment: Cell Titer Glo 2.0 viability counter screen; type: cell-based, human; conditions: 1.66 and 5 μM, 48 h
[16] = both, C57BL/6J, mouse, eye, ip, 25 mg/kg
[17] = both, C57BL/6J, mouse, liver, ip, 25 mg/kg
[18] = both, C57BL/6J, mouse, plasma, ip, 25 mg/kg
[19] = both, C57BL/6J, mouse, retina, ip, 25 mg/kg

For `[Cl-].[Li+]` [LiCl, lithium chloride], the “HiBiT F3 secretion (extracellular)” value ([1]; 72 h) was “significantly reduced” and the “intracellular HiBiT F3 levels” value ([1]; 72 h) was “significantly reduced”.
With `Cc1c[nH]c(-c2cnc(NCCNc3ccc(C#N)cn3)nc2-c2ccc(Cl)cc2Cl)n1` [CHIR99021] the “toxicity by LDH release” value ([2]; 72 h) was “non-toxic”, the “cell death by LDH release” value ([2]; prolonged low level, one week) was “does not increase cell death” and the “intracellular HiBiT F3” value [3] was “significantly reduced”. For the same compound, the “secreted HiBiT F3” value [3] was “significantly reduced”, the “reduction of MMP2 levels in apical media” value [4] was 16-17% and the “reduction of MMP2 levels in basal media” value [4] was 29-31%. The F3 production [5] was “reduced F3 production”, the “TCF activation (FLuc)” value [6] was “without triggering TCF activation” and the “FOVs containing deposits (BLamDs)” value [7] was 4.167%. The “reduction of F3 secretion” value ([1]; 1 μM, one week) was 49.9 ± 7.0%, the “reduction of HiBiT F3 secretion” value ([1]; 10 μM, 72 h) was “up to 76%” and the “HiBiT F3 secretion (extracellular)” value ([1]; 72 h) was “significantly reduced”. The “intracellular HiBiT F3 levels” value ([1]; 72 h) was “significantly reduced”, the “PEDF (SERPINF1) in proteomics and RNAseq datasets” value [8] was “significantly upregulated” and the “transcripts of TYR and TYRP1” value [8] was “significantly upregulated”. For the same compound, the “estimated peak concentration of CHIR in the eye” value ([9]; after 30 min, 25 mg/kg i.p., based on vitreous volume ~4.4 μL) was ~ 1.3 μM, the concentration at 3 h [9, 16] was ~1100 nM and the concentration at 6 h [9, 16] was 364 nM. It also gave a concentration at 24 h [9, 16] of 151 nM, a Cmax [9, 17] of 33300 ng/g and a Tmax [9, 17] of 0.5 h. For the same compound, the concentration at 30 min [9, 17] was 33300 ng/g, the concentration at 180 min [9, 17] was 4680 ng/g and the concentration at 360 min [9, 17] was 1160 ng/g. It also gave a concentration at 960 min [9, 17] of 6.1 ng/g, a concentration at 1440 min [9, 17] of 5.2 ng/g and a half-life [9, 17] of 2 h. For the same compound, the MRT ([9]; both, C57BL/6J, mouse, liver, ip, 25 mg/kg, MRT, 25 mpk IP) was 1.57 h, the AUC(0-t) [9, 18] was 15500 ng·h/mL and the CL/F [9, 18] was 27 mL/min/kg. The Cmax [9, 18] was 9250 ng/mL, the Tmax [9, 18] was 0.5 h and the concentration at 30 min [9, 18] was 9250 ng/mL. The concentration at 180 min [9, 18] was 490 ng/mL, the concentration at 360 min [9, 18] was 41 ng/mL and the concentration at 960 min [9, 18] was 0.3 ng/mL. The concentration at 1440 min [9, 18] was 0.4 ng/mL, the half-life [9, 18] was 1.97 h and the MRT ([9]; both, C57BL/6J, mouse, plasma, ip, 25 mg/kg, MRT, 25 mpk IP) was 0.817 h. It also gave a Cmax [9, 19] of 527 ng/g, a Tmax [9, 19] of 0.5 h and a concentration at 30 min [9, 19] of 527 ng/g. The concentration at 180 min [9, 19] was 434 ng/g, the concentration at 360 min [9, 19] was 148 ng/g and the concentration at 960 min [9, 19] was 41 ng/g. It also gave a concentration at 1440 min [9, 19] of 61 ng/g, a half-life [9, 19] of 6.75 h and an MRT ([9]; both, C57BL/6J, mouse, retina, ip, 25 mg/kg, MRT, 25 mpk IP) of 6.05 h. The AUClast ([9]; liver, 25 mpk IP, mouse) was 4,231,688 ± 272,680 min*ng/g, the Vz_F ([9]; plasma, 25 mpk IP, mouse) was 4.586 L/kg and the AUClast ([9]; retina, 25 mpk IP, mouse) was 213,348 ± 17,725 min*ng/g. For the same compound, the MRT ([9]; retina, 25 mpk IP, mouse, 25 mg/kg) was 6.03 h, the blood-brain barrier crossing [10] was “can cross the blood-brain barrier” and the “apically and basally secreted HiBiT WT F3 and HiBiT R345W F3” value [11] was “significantly reduced”. For the same compound, the “total protein secretion (SDS-PAGE of concentrated media)” value ([12]; 10 μM) was “clear increase”, the “banding pattern or intensity of secreted protein” value ([12]; 0.1 or 1 μM) was “relatively little detectable change” and the “secreted F5” value ([13]; 72 h, all concentrations used) was “dose-responsive reduction”. For the same compound, the F5 secretion ([13]; week-long treatment, only at 1 and 10 μM) was “significantly reduced”.
For 6-bromoindirubin-3-oxime [BIO], the “HiBiT F3 secretion (extracellular)” value ([1]; 72 h) was “significantly reduced” and the “intracellular HiBiT F3 levels” value ([1]; 72 h) was “significantly reduced”.
Compound `Cc1cnc(-c2cnc(NCCNc3ccc(C#N)cn3)nc2-c2ccc(Cl)cc2Cl)[nH]1.Cl.Cl.Cl` [CHIR trihydrochloride] has a Tmax ([9]; liver, 25 mpk IP, mouse) of 0.5 h, a Tmax ([9]; plasma, 25 mpk IP, mouse) of 0.5 h and a Tmax ([9]; retina, 25 mpk IP, mouse) of 0.5 h.
For `CN1CCN(S(=O)(=O)c2ccc(-c3cnc(N)c(C(=O)Nc4cccnc4)n3)cc2)CC1` [AZD2858], the “dose-response confirmation of HiBiT F3 reduction” value [14] was “demonstrated dose-responsiveness” and the cytotoxicity profile [15] was “favorable cytotoxicity profiles”.
